# Results: ChEMBL document CHEMBL1649578, “Biofilm formation and effect of caspofungin on biofilm structure of Candida species bloodstream isolates” (2009)
# Active and inactive are the calls of the source. The rule behind the calls is not given here.
# Experiments:
# Candida albicans [1] = assay: Antifungal activity against Candida albicans isolate CA4 biofilm assessed as viable fungal count per cm2 of silicone disk at 2 ug/ml after 48 hrs […]; assay type: functional
# Summary of the method: (§1)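 Biofilms grown on serum-preconditioned silicone disks in RPMI 1640 for 24 h, PBS-washed, then exposed 48 h at 35°C on a rocker to caspofungin doubling dilutions spanning 0.25–128 μg/ml. Disks washed and sonicated/vortexed in PBS to release cells. Suspensions diluted in Butterfield buffer and plated on Sabouraud dextrose agar. Viable counts from three disks averaged as CFU/cm2.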
# Candida albicans [2] = assay: Antifungal activity against Candida albicans isolate CA4 biofilm assessed as appearance of collapsed blastospore at 16 ug/ml after 48 hrs by scanning electron microscopy; assay type: functional, organism-based
# Summary of the method: (§2)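 Silicone disks preconditioned 24 h at 37°C in heat-inactivated human serum, seeded with 1 × 10^6 CFU/ml in MOPS-buffered RPMI 1640 (pH 7.0), 1.5 h attachment at 37°C with shaking, then grown 24 h. Washed biofilms exposed to 1.0, 16 or 128 μg/ml caspofungin in RPMI 1640, 48 h at 35°C on a rocker. Untreated controls in RPMI only. Fixed in 5% glutaraldehyde/cacodylate (pH 6.2), ethanol-dehydrated, HMDS air-dried, examined by SEM. Run in triplicate.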
# Candida tropicalis [3] = assay: Antifungal activity against Candida tropicalis isolate CT8 biofilm assessed as viable fungal count per cm2 of silicone disk at 128 ug/ml after 48 hrs […]; assay type: functional; summary of the method: as §1
# Candida tropicalis [4] = assay: Antifungal activity against Candida tropicalis isolate CT8 biofilm assessed as viable fungal count per cm2 of silicone disk at 4 ug/ml after 48 hrs […]; assay type: functional; summary of the method: as §1
# Candida tropicalis [5] = assay: Antifungal activity against Candida tropicalis isolate CT8 biofilm assessed as viable fungal count per cm2 of silicone disk at 64 ug/ml after 48 hrs […]; assay type: functional; summary of the method: as §1
# Candida tropicalis [6] = assay: Antifungal activity against Candida tropicalis isolate CT8 biofilm assessed as viable fungal count per cm2 of silicone disk at 16 ug/ml after 48 hrs […]; assay type: functional; summary of the method: as §1
# Candida albicans [7] = assay: Antifungal activity against Candida albicans isolate CA4 biofilm assessed as viable fungal count per cm2 of silicone disk at 32 ug/ml after 48 hrs […]; assay type: functional; summary of the method: as §1
# Candida parapsilosis [8] = assay: Antifungal activity against Candida parapsilosis isolate CP1 biofilm assessed as viable fungal count per cm2 of silicone disk at 64 ug/ml after 48 hrs […]; assay type: functional; summary of the method: as §1
# Candida albicans [9] = assay: Antifungal activity against Candida albicans isolate CA4 biofilm assessed as appearance of collapsed blastospore at 1 ug/ml after 48 hrs by scanning electron microscopy; assay type: functional, organism-based; summary of the method: as §2
# Candida albicans [10] = assay: Antifungal activity against Candida albicans isolate CA4 biofilm after 48 hrs by XTT assay; assay type: functional; settings: isolate CA4, 48 h
# Summary of the method: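 Biofilms of clinical bloodstream isolates grown 24 h in RPMI 1640 (MOPS, pH 7.0) on human-serum-preconditioned silicone disks, after 1.5 h attachment at 37°C from 1 × 10^6 CFU/ml. Washed disks exposed 48 h at 35°C on rocker to 10 doubling dilutions, 0.25–128 μg/ml. XTT-menadione reduction 2 h at 37°C, A490; concentration giving 50% reduction of metabolic activity vs drug-free control; triplicate.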
# Candida tropicalis [11] = assay: Antifungal activity against Candida tropicalis isolate CT8 biofilm assessed as change in cellular morphology at 16 ug/ml after 48 hrs by scanning electron microscopy; assay type: functional, organism-based; summary of the method: as §2
# Candida tropicalis [12] = assay: Antifungal activity against Candida tropicalis isolate CT8 biofilm assessed as viable fungal count per cm2 of silicone disk at 0.25 ug/ml after 48 hrs […]; assay type: functional; summary of the method: as §1
# Candida parapsilosis [13] = assay: Antifungal activity against Candida parapsilosis isolate CP1 biofilm assessed as viable fungal count per cm2 of silicone disk at 1 ug/ml after 48 hrs […]; assay type: functional; summary of the method: as §1
# Candida parapsilosis [14] = assay: Antifungal activity against Candida parapsilosis isolate CP1 biofilm assessed as viable fungal count per cm2 of silicone disk at 4 ug/ml after 48 hrs […]; assay type: functional; summary of the method: as §1
# Candida parapsilosis [15] = assay: Antifungal activity against Candida parapsilosis isolate CP1 biofilm assessed as viable fungal count per cm2 of silicone disk at 0.5 ug/ml after 48 hrs […]; assay type: functional; summary of the method: as §1
# Candida albicans [16] = assay: Antifungal activity against Candida albicans isolate CA4 biofilm assessed as viable fungal count per cm2 of silicone disk at 8 ug/ml after 48 hrs […]; assay type: functional; summary of the method: as §1
# Candida parapsilosis [17] = assay: Antifungal activity against Candida parapsilosis isolate CP1 biofilm after 48 hrs by XTT assay; assay type: functional; settings: Lodderomyces parapsilosis, isolate CP1, 48 h
# Summary of the method: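 Biofilms on serum-preconditioned silicone disks in MOPS-buffered RPMI 1640 (pH 7.0), grown 24 h, PBS-washed, then challenged 48 h at 35°C on a rocker with ten doubling caspofungin dilutions, 0.25–128 μg/ml. Metabolic activity read by XTT-menadione reduction, 2 h at 37°C, A490. SMIC taken as the concentration giving 50% reduction in metabolic activity versus drug-free control. Triplicate.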
# Candida albicans [18] = assay: Antifungal activity against Candida albicans isolate CA4 biofilm assessed as assessed as appearance of increased number of small blastospore at 128 ug/ml after 48 hrs by scanning electron microscopy; assay type: functional, organism-based; summary of the method: as §2
# Candida tropicalis [19] = assay: Antifungal activity against Candida tropicalis isolate CT8 biofilm assessed as viable fungal count per cm2 of silicone disk at 1 ug/ml after 48 hrs […]; assay type: functional; summary of the method: as §1
# Candida tropicalis [20] = assay: Antifungal activity against Candida tropicalis isolate CT8 biofilm assessed as appearance of collapsed cell wall at 1 ug/ml after 48 hrs by scanning electron microscopy; assay type: functional, organism-based; summary of the method: as §2
# Candida tropicalis [21] = assay: Antifungal activity against Candida tropicalis isolate CT8 biofilm assessed as viable fungal count per cm2 of silicone disk at 8 ug/ml after 48 hrs […]; assay type: functional; summary of the method: as §1
# Candida parapsilosis [22] = assay: Antifungal activity against Candida parapsilosis isolate CP1 biofilm assessed as viable fungal count per cm2 of silicone disk at 8 ug/ml after 48 hrs […]; assay type: functional; summary of the method: as §1
# Candida albicans [23] = assay: Antifungal activity against Candida albicans isolate CA4 biofilm assessed as viable fungal count per cm2 of silicone disk at 16 ug/ml after 48 hrs […]; assay type: functional; summary of the method: as §1
# Candida parapsilosis [24] = assay: Antifungal activity against Candida parapsilosis isolate CP1 biofilm assessed as viable fungal count per cm2 of silicone disk at 128 ug/ml after 48 hrs […]; assay type: functional; summary of the method: as §1
smiles,measurement,setting,value
CC[C@H](C)C[C@H](C)CCCCCCCCC(=O)N[C@H]1C[C@@H](O)[C@@H](NCCN)NC(=O)[C@@H]2[C@@H](O)CCN2C(=O)[C@H]([C@H](O)CCN)NC(=O)[C@H]([C@H](O)[C@@H](O)c2ccc(O)cc2)NC(=O)[C@@H]2C[C@@H](O)CN2C(=O)[C@H]([C@@H](C)O)NC1=O [CASPOFUNGIN],log10cfu,Candida albicans [1],4.7
same,Activity,Candida albicans [2],Active
same,log10cfu,Candida tropicalis [3],3.3
same,log10cfu,Candida tropicalis [4],5.7
same,log10cfu,Candida tropicalis [5],5
same,log10cfu,Candida tropicalis [6],5.7
same,log10cfu,Candida albicans [7],5.6
same,log10cfu,Candida parapsilosis [8],3.6
same,Activity,Candida albicans [9],Active
same,MIC,Candida albicans [10],0.5 µg/mL
same,Activity,Candida tropicalis [11],Active
same,log10cfu,Candida tropicalis [12],6.4
same,log10cfu,Candida parapsilosis [13],0
same,log10cfu,Candida parapsilosis [14],5.1
same,log10cfu,Candida parapsilosis [15],0
same,log10cfu,Candida albicans [16],5.6
same,MIC,Candida parapsilosis [17],4 µg/mL
same,Activity,Candida albicans [18],Active
same,log10cfu,Candida tropicalis [19],5.7
same,Activity,Candida tropicalis [20],Active
same,log10cfu,Candida tropicalis [21],5.7
same,log10cfu,Candida parapsilosis [22],5.2
same,log10cfu,Candida albicans [23],6.2
same,log10cfu,Candida parapsilosis [24],2.7
